IC50 data for 12 compounds are collected here from ChEMBL document CHEMBL3046847, “Synthesis and in vitro antiproliferative activity of novel 12(H)-quino[3,4-b][1,4]benzothiazine derivatives” (Med Chem Res, 2013).

Values after ≈ are worked out from the molar mass of the structure shown.

The subject of one test is SNB-19. The test is described as follows: Cytotoxicity against Homo sapiens (human) SNB19 cells assessed as cell viability after 72 hr by WST-1 assay. The class given is functional, cell-based. The procedure, abridged:
(§1)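 Cells grown in D-MEM with 12 % FCS, streptomycin and penicillin at 37 °C, 5 % CO2, seeded at 1×10^4 cells/well. Exposed to compounds at 0–100 μg/ml for 72 h, then incubated with WST-1 for 2 h. Absorbance was read at 450 nm against a background control. Values are means of at least two independent experiments run in triplicate.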
On the technique in general: Formazan colour is commonly taken as a measure of viable cells.

The subject of the next test is C32. The test is described as follows: Cytotoxicity against Homo sapiens (human) C32 cells assessed as cell viability after 72 hr by WST-1 assay. The class given is functional, cell-based. Summed up:
as §1

The mark [1] stands for this setting: Homo sapiens, C32, 72 h, read-out: IC50.
[2] abbreviates: Homo sapiens, SNB-19, 72 h, read-out: IC50.

On to `Clc1ccc2c(c1)Sc1cnc3ccccc3c1N2`, for which the IC50 (in general, the point on the concentration scale where inhibition reaches its midpoint) was “Not Active” in the test on SNB-19 (snb-19) and 7.8 µg/mL (≈ 27.4 µM) with C32 (setting [1]).
In the case of `c1cnc2c(c1)N(CCN1CCCCC1)c1c(cnc3ccccc13)S2`, the IC50 is 7.3 µg/mL (≈ 20.1 µM) in the test with SNB-19 (setting [2]) and 7.9 µg/mL (≈ 21.8 µM) with C32 (setting [1]).
In the case of `CN(C)CCCN1c2cccnc2Sc2cnc3ccccc3c21`, the IC50 in the test on SNB-19 (setting [2]) amounted to 8.2 µg/mL (≈ 24.4 µM); in the test on C32 (setting [1]), 6.5 µg/mL (≈ 19.3 µM).
For `c1ccc2c(c1)Sc1cnc3ccccc3c1N2CCN1CCCCC1` the same measures were 6.7 µg/mL (≈ 18.5 µM) and 5.6 µg/mL (≈ 15.5 µM).
`Fc1ccc2c(c1)Sc1cnc3ccccc3c1N2CCN1CCCCC1`: the IC50 in the test on SNB-19 (setting [2]) was found to be 12.4 µg/mL (≈ 32.7 µM); in the test with C32 (setting [1]), 7 µg/mL (≈ 18.4 µM).
In the case of `Cc1ccc2c(c1)Sc1cnc3ccccc3c1N2CCN1CCCCC1`, the IC50 with SNB-19 (setting [2]) was 6.6 µg/mL (≈ 17.6 µM); in the test on C32 (setting [1]), 6.9 µg/mL (≈ 18.4 µM).
For the compound `Cc1cccc2c1Nc1c(cnc3ccccc13)S2`, the IC50 result in the test on SNB-19 (snb-19) and with C32 (c32) was “Not Active” throughout.
Turning to `c1cnc2c(c1)Nc1c(cnc3ccccc13)S2`, the figures for the IC50 in the test with SNB-19 (setting [2]) and with C32 (setting [1]) were 10.2 µg/mL (≈ 40.6 µM) and 8.7 µg/mL (≈ 34.6 µM), respectively.
Turning to `Cc1ccc2c(c1)Sc1cnc3ccccc3c1N2`, the 50% inhibitory concentration (IC50) result with SNB-19 (snb-19) was “Not Active”; with C32 (setting [1]), 8.7 µg/mL (≈ 32.9 µM).
`Brc1ccc2c(c1)Sc1cnc3ccccc3c1N2`: the results for the IC50 entry in the test with SNB-19 (snb-19) and with C32 (setting [1]) were “Not Active” and 8.6 µg/mL (≈ 26.1 µM), respectively.
As for `Fc1ccc2c(c1)Sc1cnc3ccccc3c1N2`, the IC50 result with SNB-19 (snb-19) is “Not Active”; with C32 (setting [1]) it was 9.4 µg/mL (≈ 35 µM).
In the case of `c1ccc2c(c1)Nc1c(cnc3ccccc13)S2`, the IC50 was found to be 9.6 µg/mL (≈ 38.3 µM) in the test with SNB-19 (setting [2]) and 8.9 µg/mL (≈ 35.6 µM) in the test on C32 (setting [1]).
